As a reminder, the inhibition is the change of the read-out against control, counted positive when it falls. Broadly, the pIC50 is the negative decadic logarithm of the IC50, by convention in mol/L.

For assay [1], the target named is Replicase polyprotein 1ab (Severe acute respiratory syndrome coronavirus 2) (UniProt P0DTD1). The assay can be described thus: Inhibition of SARS-COV2 main protease mediated cytotoxicity against human HepG2 cells transfected with pCMV3-2019-nCoV-3CLpro plasmid assessed as increase in cell number at 5 uM measured at 48 hrs by Nucblue dye based microscopic analysis. In outline:
(§1)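 HepG2 or A549 cells (3×10^5) were lipofected 16 h after seeding with 3 µg pCMV3-2019-nCoV-3CLpro in serum-free DMEM for 8 h, then grown in complete medium for 12 h. Cells were trypsinised and 1×10^4 replated with hygromycin B (200 µg) plus compound or E64 (5 µM) for 48 h. NucBlue (Hoechst 33342) was added for 30 min at 37 °C, then imaging and hemocytometer counts against nontransfected cells.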

Assay [2] shares this target. In words: Inhibition of SARS-COV2 main protease mediated cytotoxicity against human A549 cells transfected with pCMV3-2019-nCoV-3CLpro plasmid assessed as increase in cell number at 5 uM measured at 48 hrs by Nucblue dye based microscopic analysis. The procedure, abridged: as §1
Assay [3] shares this target. The assay can be described thus: Inhibition of SARS-COV2 main protease mediated cytotoxicity against human HepG2 cells transfected with pCMV3-2019-nCoV-3CLpro plasmid assessed as increase in cell number and measured at 48 hrs by calcien AM staining based microscopic analysis. In outline:
(§2)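 3-D organoid-like culture: pCMV3-2019-nCoV-3CLpro-transfected or nontransfected HepG2 or A549 cells (3000 cells/µL) were mixed 1:1 with growth factor-reduced Matrigel, with drug-containing medium added at the same time. Viable cells were imaged after calcein AM staining. Organoids were then melted on ice, pelleted, trypsinised and counted by hemocytometer.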

For assay [4] the target is unchanged. The assay can be described thus: Inhibition of SARS-COV2 main protease mediated cytotoxicity against human A549 cells transfected with pCMV3-2019-nCoV-3CLpro plasmid assessed as increase in cell number and measured at 48 hrs by calcien AM staining based microscopic analysis. The procedure, abridged: as §2
Assay [5] shares this target. The assay can be described thus: Inhibition of SARS-COV2 main protease mediated cytotoxicity against human A549 cells transfected with pCMV3-2019-nCoV-3CLpro plasmid assessed as increase in cell number measured at 48 hrs in presence of buthionine sulfoximine by Nucblue dye based microscopic analysis. The procedure, abridged: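 Transfected A549 cells were pretreated with 500 µM buthionine sulfoximine. At 20 h post-transfection, compound or E64 (5 µM) was added with 1 mM BSO. After 48 h, cells were stained with NucBlue (Hoechst 33342), imaged and counted, with nontransfected cells handled identically.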

Assay [6] shares this target. The assay can be described thus: Inhibition of SARS-COV2 main protease mediated cytotoxicity against human A549 cells transfected with pCMV3-2019-nCoV-3CLpro plasmid assessed as GSH level measured at 48 hrs in presence of buthionine sulfoximine by Nucblue dye based microscopic analysis. Type of assay: cell-based.
For assay [7] the target is unchanged. The assay can be described thus: Binding affinity to recombinant SARS-COV2 main protease expressed in Escherichia coli Rosetta cells at 2 uM measured after 16 hrs by LC-MS analysis based equilibrium dialysis method. In outline: (§3)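 Purified His-GST-tagged MPro expressed in E. coli Rosetta and released with HRV3C protease. MPro (30 µg) in 50 mM potassium phosphate pH 7.5 with 2 µM compound was dialysed against the same solution without protein (3.5 kDa cutoff) for 16 h at room temperature. Drug in the dialysate was quantified by LC-MS or LC-MS/MS against a no-protein control. The dialyser contents were then denatured and drug re-measured.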
Background: Equilibrium dialysis compares concentrations on both sides of a semipermeable membrane.

For assay [8], the target named is T1, Replicase polyprotein 1ab (Severe acute respiratory syndrome coronavirus 2, UniProt P0DTD1). The assay can be described thus: Inhibition of recombinant SARS-COV2 main protease expressed in Escherichia coli Rosetta cells using DABCYL-KTSAVLQSGFRKME-EDANS as substrate pre-incubated for 60 mins followed by substarte addition by FRET-based assay. In outline: (§4)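 FRET assay with purified E. coli-expressed MPro (0.5 µM) in 50 mM Tris pH 7.4 with 2 µM EDTA and no DTT. MPro was preincubated 60 min at 37 °C with a range of inhibitor concentrations, with 5 mM GSH added for line 12. IC50 came from initial rates.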

Assay [9] concerns the target Replicase polyprotein 1ab (Severe acute respiratory syndrome coronavirus 2) (UniProt P0DTD1). In words: Inhibition of recombinant SARS-COV2 main protease expressed in Escherichia coli Rosetta cells at 5 uM using DABCYL-KTSAVLQSGFRKME-EDANS as substrate pre-incubated for 60 mins followed by substarte addition measured at 5 min by FRET-based assay relative to control. The procedure, abridged: (§5)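 Time-course variant of the FRET assay: fixed inhibitor concentration with preincubation times varied (5–120 min, 37 °C) in 50 mM Tris pH 7.4 with 2 µM EDTA. Conditions were 0.5 µM MPro with 5 µM inhibitor, or 0.25 µM MPro with 0.5 µM inhibitor.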

Assay [10] shares this target. In words: Inhibition of recombinant SARS-COV2 main protease expressed in Escherichia coli Rosetta cells at 0.5 uM using DABCYL-KTSAVLQSGFRKME-EDANS as substrate pre-incubated for 60 mins followed by substarte addition and measured at 30 min by FRET-based assay relative to control. In outline:
as §5

Assay [11] addresses T1, Replicase polyprotein 1ab. In words: Inhibition of recombinant SARS-COV2 main protease expressed in Escherichia coli Rosetta cells using DABCYL-KTSAVLQSGFRKME-EDANS as substrate pre-incubated for 60 mins followed by substarte addition measured at 30 min in presence of GSH by FRET-based assay. The procedure, abridged: as §4
Assay [12] concerns the target Replicase polyprotein 1ab (Severe acute respiratory syndrome coronavirus 2) (UniProt P0DTD1). In words: Binding affinity to recombinant SARS-COV2 main protease expressed in Escherichia coli Rosetta cells at 2 uM measured after 16 hrs by LC-MSMS analysis based equilibrium dialysis method. The procedure, abridged:
as §3

pIC50: −log10 of the molar value. Activity calls are given as the source filed them.

For the compound `CC1=C(CO)C(=O)O[C@@H]([C@@H](C)[C@H]2CC[C@H]3[C@@H]4C[C@H]5O[C@]56[C@@H](O)C=CC(=O)[C@]6(C)[C@H]4CC[C@]23C)C1` [WITHAFERIN A], the inhibition result in assay [1], in assay [2], in [3], in [4], in assay [5] and in [6] was “Active” each time. For the same compound, the result in [7] was Active. Further, the values for the pIC50 in assay [8] and in assay [11] were 6.27 and 6.20, respectively. Also, the inhibition in assay [9] was found to be 100%; in assay [10], 80%.

In the case of `CC(C)C[C@H](NC(=O)[C@H]1O[C@@H]1C(=O)O)C(=O)NCCCCN=C(N)N`, the inhibition entry in assay [1], in assay [2] and in assay [5] was “Active” throughout.

On to `CC1=C(C)C(=O)O[C@@H]([C@@H](C)[C@@]2(O)CC[C@H]3[C@@H]4[C@@H]5O[C@@H]5[C@@]5(O)CC=CC(=O)[C@]5(C)[C@H]4CC[C@@]32C)C1` [WITHANONE], for which the inhibition result in [1], in [2], in assay [3], in assay [4], in assay [5] and in [6] was “Active” throughout. In assay [12], the outcome was Active. In [8], the pIC50 is 5.74.

The record behind these values is ChEMBL document CHEMBL5137122, “The Natural Products Withaferin A and Withanone from the Medicinal Herb Withania somnifera Are Covalent Inhibitors of the SARS-CoV-2 Main Protease” (J Nat Prod, 2022).
